Results reported in PubChem BioAssay AID373 (The Scripps Research Institute Molecular Screening Center, 2006).
The campaign covered roughly 60,000 compounds. About 60 (0.1%) were called active.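 How the source made its calls: active means activation above the screen-wide mean plus 3 SD (cut at about 4.5% in these data, passing the limit was not always enough); inactive means the rest, inconclusive results apart.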 This excerpt belongs to a sample that is enriched for actives.

Target: Sphingosine 1-phosphate receptor 3 (Homo sapiens) (UniProt Q99500)
Sequence (Q99500 whole entry, looked up): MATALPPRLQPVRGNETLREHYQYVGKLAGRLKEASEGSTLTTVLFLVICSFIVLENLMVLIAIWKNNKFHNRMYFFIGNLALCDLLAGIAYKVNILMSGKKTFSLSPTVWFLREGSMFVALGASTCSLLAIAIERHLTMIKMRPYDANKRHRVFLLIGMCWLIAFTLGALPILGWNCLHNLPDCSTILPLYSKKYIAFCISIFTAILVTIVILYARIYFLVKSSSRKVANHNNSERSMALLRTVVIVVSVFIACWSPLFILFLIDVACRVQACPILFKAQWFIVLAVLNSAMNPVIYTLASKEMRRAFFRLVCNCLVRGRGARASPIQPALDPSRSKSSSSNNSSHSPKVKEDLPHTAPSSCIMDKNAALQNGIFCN
Assay: activators of S1P3 receptor signaling – cell-based, primary and confirmation, NFAT-BLA reporter, primary screen (AID 373)
In short: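 material = human S1P3 NFAT-BLA reporter CHO cells | schedule = 4 h compound at 37 °C, 2 h substrate at RT | measured by = fluorescent BLA substrate, ex 405 nm, em 460/535 nm ratio | controls = 1 µM S1P reference | replication = primary once, confirmation triplicate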

[1] = S1P3 NFAT-BLA reporter cells, agonism, FRET ratio, at 4.5 µM, stronger effect = higher value, relative to 1 µM S1P, basal subtracted

CC(NC(=O)c1cc(-c2ccccc2)on1)c1ccccc1 (stereo not given)
activation [1]: -1.3% (inactive)

O=C(Nc1ccc2c(c1)nc1n2CCCCC1)c1cc(S(=O)(=O)N2CCOCC2)ccc1Cl
activation [1]: -0.4% (inactive)

C=C(C)c1cccc(C(C)(C)NC(=O)N2CCN(c3ncccn3)CC2)c1
activation [1]: -0.9% (inactive)

CC(C)C(=O)Nc1c(C(=O)c2ccc(F)cc2)oc2ccccc12
activation [1]: -0.2% (inactive)

O=C(CN1CCOCC1)N1CCCc2c1c(=O)oc1ccc(OCc3ccccc3)cc21
activation [1]: -1% (inactive)

COCCOC(=O)C1=C(C)N=c2s/c(=C\c3cccs3)c(=O)n2C1c1cccs1 (stereo not given)
activation [1]: -2% (inactive)

CC1(C)CC(=O)c2cc(OCC(=O)NCC3CCCO3)ccc2O1 (stereo not given)
activation [1]: -0.8% (inactive)

CN(CCc1ccccn1)S(=O)(=O)c1ccc2c3c(cccc13)C(=O)N2
activation [1]: 0.3% (inactive)

CC(=O)N1CC2(C)CN(C(C)=O)CC(C)(C1)C2=O
activation [1]: 0% (inactive)

Cc1ccc2c(c1)sc1ncc(NC(=O)c3ccccc3)c(=O)n12
activation [1]: -1.1% (inactive)

O=C(NCCc1ccco1)c1nn(Cc2ccccc2)c(=O)c2ccccc12
activation [1]: 0.7% (inactive)

Cc1ccnc(N2C(=O)c3ccccc3C2Nc2ccc3c(c2)OCCO3)c1 (stereo not given)
activation [1]: 0.3% (inactive)

COc1ccc(OC)c(NC(=O)CSc2nc3cccnc3n2C)c1
activation [1]: 0.2% (inactive)

COc1ccc(Cn2c(=O)sc3ccccc32)cc1OC
activation [1]: -0.4% (inactive)

O=C(NC(c1ccccc1)c1ccccc1)N1CCN(CCO)CC1
activation [1]: 0.8% (inactive)

C=CCn1c(N)c(C(=O)OCC(C)C)c2nc3ccccc3nc21
activation [1]: 0.4% (inactive)

CC(C)Cn1c(N)c(C(=O)NCc2cccs2)c2nc3ccccc3nc21
activation (S1P3 NFAT-BLA reporter cells, agonism, FRET ratio; at 4.5 µM; stronger effect = higher value; relative to 1 µM S1P, basal subtracted): 8.2% (active) | activation (S1P3 NFAT-BLA reporter cells, agonism, FRET ratio; measured here: confirmation screen, triplicate average; at 4.5 µM; stronger effect = higher value; relative to 1 µM S1P, basal subtracted): 5.4%

C=CCn1c(N)c(S(=O)(=O)c2cccs2)c2nc3ccccc3nc21
activation [1]: -0.5% (inactive)

CCCOC(=O)CC1C(=O)NCCN1Cc1ccc(F)cc1 (stereo not given)
activation [1]: 0.3% (inactive)

COc1cc(OC)cc(C(=O)Nc2ncc3c(n2)CC(C)(C)CC3=O)c1
activation [1]: -1.1% (inactive)

CN1CCN(C(=O)c2ccc(NS(=O)(=O)c3ccccc3)cc2)CC1
activation [1]: -0.2% (inactive)

CCOc1cc(C(=O)N2CCc3cc(OC)c(OC)cc3C2)ccc1OC(F)F
activation [1]: -0.2% (inactive)

COc1ccc(S(=O)(=O)N2CCN(C(=O)c3cccs3)CC2)cc1OC
activation [1]: 0% (inactive)

Cc1c2cnn(-c3ccccc3)c(=O)c2c(C)n1CCCC(=O)N1CCN(C)CC1
activation [1]: -1.3% (inactive)

COc1ccc(C(=O)OCC(=O)c2ccc(C)c(S(=O)(=O)N3CCOCC3)c2)cc1OC
activation [1]: -1% (inactive)

CC1(C)CC(CCC(=O)Nc2ccccc2Cl)C(=O)O1 (stereo not given)
activation [1]: -0.9% (inactive)

Cc1ccccc1-n1c(SCC(=O)NCc2cccs2)nnc1-c1ccncc1
activation [1]: 0.9% (inactive)

CC1(C)Oc2ccc(C(=O)N3CCOCC3)cc2N(CC(=O)Nc2ccccc2)C1=O
activation [1]: -0.1% (inactive)

CCCCc1nc2c(=O)[nH]c3ccccc3c2o1
activation [1]: -0.4% (inactive)

C=CCn1c(C2CC(=O)N(c3ccc(C)cc3)C2)nc2ccccc21 (stereo not given)
activation [1]: -2.5% (inactive)

O=C(COc1ccccc1)N1CCc2ccccc2C1
activation [1]: 0.4% (inactive)

CC(=O)CSc1nnc(CSc2ncccn2)n1C1CCCCC1
activation [1]: -0.6% (inactive)

CC1(C)CC(=O)C(C2=NC(C)(C)Cc3ccccc32)=C(O)C1
activation [1]: -2% (inactive)

CC(C)C(=O)Nc1cccc(C(=O)Nc2ccc3c(c2)OCO3)c1
activation [1]: -1.2% (inactive)

COc1ccc(OC)c2c1sc(=NC(=O)CN1C(=O)CCC1=O)n2C
activation [1]: -2.3% (inactive)

OCc1nc(CO)n(Cc2ccccc2)n1
activation [1]: -1% (inactive)

COc1ccc(N2C(=O)CN=C2Nc2cccc(C)c2C)cc1OC
activation [1]: 0.2% (inactive)

CCCc1nnc(NC(=O)CN2C(=O)c3ccccc3S2(=O)=O)s1
activation [1]: -1% (inactive)

CCOC(=O)c1sc(/N=C/Nc2nc(C)c(C(=O)OCC)s2)nc1C
activation [1]: -1.5% (inactive)

N#CCCN(CCC#N)c1nnc(-c2ccccc2)s1
activation [1]: -0.2% (inactive)

CCOC(=O)C1C(=O)C=C(c2ccc(OC)cc2)CC1c1ccco1 (stereo not given)
activation [1]: -1.9% (inactive)

Cc1nc(SC(C)C)[nH]c(=O)c1Cc1ccccc1
activation [1]: 0.1% (inactive)

CCCc1cc(=O)oc2c(C)c(O)c(CN3CCCCC3)cc12
activation [1]: -2.1% (inactive)

CCC(=O)Nc1ccccc1C(=O)N1CCN(Cc2ccccc2)CC1
activation [1]: -1.1% (inactive)

NS(=O)(=O)c1ccc(NS(=O)(=O)/C=C/c2ccccc2)cc1
activation [1]: 1.3% (inactive)

Cc1occc1C(=O)Nc1cccc(Cn2cccn2)c1
activation [1]: -0.4% (inactive)

COc1ncnc2sc3c(c12)CCCC3
activation [1]: -0.3% (inactive)

COc1ccc(C)cc1S(=O)(=O)NC1CCCCC1
activation [1]: -0.3% (inactive)

CCOc1cccc(/C(O)=C2/C(=O)C(=O)N(CCOC)C2c2ccncc2)c1 (stereo not given)
activation [1]: -1.3% (inactive)

CCOC(=O)c1sc(NC(=O)C(CC)Sc2nccn2C)nc1C (stereo not given)
activation [1]: -1.7% (inactive)

Cc1cccc(NC(=O)CN2CCCN(S(=O)(=O)c3ccc(Br)s3)CC2)c1
activation [1]: -1.4% (inactive)

CCOC(=O)c1cc(-c2nnc(-c3cc(OC)c(OC)c(OC)c3)o2)c(C)nc1C
activation [1]: -1.5% (inactive)

CCOC(=O)c1c(C(C#N)C#N)cc(C)nc1C
activation [1]: -3.8% (inactive)

O=C(Cn1nnc(-c2ccccc2)n1)NCc1ccccc1
activation [1]: -0.5% (inactive)

Cc1cc(C)nc(SCc2nnc(SCC(=O)Nc3ncc(C)s3)n2Cc2ccco2)n1
activation [1]: 0% (inactive)

CCn1ncc(C2=NOC(C(=O)Nc3ccccc3C(=O)OC)C2)c1C (stereo not given)
activation [1]: -0.6% (inactive)

CC1Cc2cc(/C(O)=C3\C(=O)C(=O)N(CCN4CCOCC4)C3c3ccccc3F)ccc2O1 (stereo not given)
activation [1]: 0.5% (inactive)

CC1CN(C(=O)CN2C(=O)NC(C)(c3ccccc3)C2=O)CC(C)O1 (stereo not given)
activation [1]: 1.6% (inactive)

O=C1NC(Nc2nc3ccccc3s2)(C(F)(F)F)C(=O)N1C1CCCCC1 (stereo not given)
activation [1]: -0.5% (inactive)

Cc1nc(SCC(=O)Nc2cc(C)on2)c2c3c(sc2n1)CCCC3
activation [1]: -0.8% (inactive)

CCOc1ccc(NC(=O)N(CCC(C)C)C(C)c2ccco2)cc1 (stereo not given)
activation [1]: -0.3% (inactive)

Cc1cc(=O)n(C)c(=O)n1CCCNc1ccccc1
activation [1]: -0.2% (inactive)

CCOc1ccc(CNC(=O)C2CC(=O)N(C3CCCC3)C2)cc1OC (stereo not given)
activation [1]: 0.9% (inactive)

O=C1CCC(Cc2ccccc2)N1 (stereo not given)
activation [1]: 0.3% (inactive)

CCCCOc1ccc(-c2nnc(-c3ccco3)o2)cc1
activation [1]: -0.5% (inactive)

COC(=O)N1CN(C(=O)OC)CN(C(=O)OC)C1
activation [1]: -0.2% (inactive)

COC(=O)CN(c1nc(C)c(Cl)c(OC)n1)S(=O)(=O)c1ccc(C)cc1
activation [1]: -1.1% (inactive)

O=C(O)c1ccc(NS(=O)(=O)c2cccc3nsnc23)cc1
activation [1]: -0.5% (inactive)

Cn1c(=O)[nH]c(=O)c2c1nc(Br)n2CCCCSc1nc2ccccc2o1
activation [1]: -1.6% (inactive)

O=C(NCCN1CCOCC1)c1ccc2c(c1)ncn2C1CCCC1
activation [1]: -0.2% (inactive)

COc1cccc(OCC(=O)Nc2ccccc2C(N)=O)c1
activation [1]: -1.1% (inactive)

CCOC(=O)N1CCN(C(=O)c2cc3c(-c4ccc(Cl)cc4)nn(C)c3s2)CC1
activation [1]: -1.5% (inactive)

Cc1cc(C)c2nc(SCCC#N)nc(C)c2c1
activation [1]: -0.8% (inactive)

c1cc(-c2nn[nH]n2)ccc1CN1CCCCC1
activation [1]: -0.2% (inactive)

N#CC(C(N)=O)=C1CCC2(CC1)OCCCCO2
activation [1]: -0.6% (inactive)

CC(CNC(=O)c1ccc(Br)o1)NC(=O)c1ccc(Br)o1 (stereo not given)
activation [1]: -0.8% (inactive)

Cc1ccc(OCC(=O)Nc2ccc(-c3nc4ncccc4o3)cc2)cc1
activation [1]: 0.4% (inactive)

O=c1c2ccccc2[nH]c(=S)n1CCN1CCC(=C(c2ccc(F)cc2)c2ccc(F)cc2)CC1
activation [1]: -2.2% (inactive)

Cc1cc(NC(=O)CCC(=O)N(c2ccccc2)C(C(=O)NC2CCCC2)c2ccncc2)no1 (stereo not given)
activation [1]: -0.2% (inactive)

O=C(OCCO)c1cc(Cl)c(C(=O)OCCO)cc1Cl
activation [1]: -1.2% (inactive)

Cc1cccc(NC(=O)C2CCN(S(=O)(=O)c3cccc4cccnc34)CC2)c1
activation [1]: -0.2% (inactive)

CN(C)c1ccnc2sc3c(=O)n(Cc4ccccc4)cnc3c12
activation [1]: -1.9% (inactive)

CCN1C(=O)/C(=C2\SC(N3CCCCC3)=NC2=O)c2ccccc21
activation [1]: -0.5% (inactive)

COc1ccc2c(c1OC)C(=O)OC2c1c(O)nc(SC)n(-c2ccccc2)c1=O (stereo not given)
activation [1]: -2.9% (inactive)

CCc1nnc(NC(=O)c2cccs2)s1
activation [1]: 0.7% (inactive)

COc1ccc(C(=O)N(CCN2CCOCC2)CC(=O)NC2CCCC2)cc1OC
activation [1]: 0.6% (inactive)

CCn1c(=O)cc(O)c2ccccc21
activation [1]: 0.7% (inactive)

CCOC(=O)C1=C(C)N=c2s/c(=C\C(=O)OC)c(=O)n2C1c1ccc(OC)cc1 (stereo not given)
activation [1]: -0.8% (inactive)

O=C(CCc1ccccc1)Nc1cccc(-c2nnc(-c3ccco3)o2)c1
activation [1]: -0.9% (inactive)

CCc1cc(=O)oc2cc(C)cc(OC(C)C(=O)O)c12 (stereo not given)
activation [1]: -0.4% (inactive)

COc1ccc(Cn2nnc3c(=O)[nH]c(C4CCN(C(=O)c5ccccc5Cl)CC4)nc32)cc1
activation [1]: -0.1% (inactive)

COc1ccc(N2C(=O)C3CCCN3C2c2cccc(OC)c2)cc1 (stereo not given)
activation [1]: -0.5% (inactive)

Cc1ccc(C(=O)Nc2nnc(-c3cccs3)s2)cc1C
activation [1]: -0.6% (inactive)

COc1ccccc1NC(=O)CN1CCN(S(=O)(=O)c2ccc(Br)cc2)CC1
activation [1]: -0.8% (inactive)

Cc1ccc(C(C(=O)NCc2ccco2)N(CC2CCCO2)C(=O)Cn2nnc3ccccc32)cc1 (stereo not given)
activation [1]: -0.7% (inactive)

CC1CCN(Cc2nc3c(c(=O)n(C)c(=O)n3C)n2Cc2cccc3ccccc23)CC1
activation [1]: -0.5% (inactive)

COC(=O)Cn1c(=NC(=O)CSCC(=O)Nc2cc(C)on2)sc2ccccc21
activation [1]: -0.5% (inactive)

COC(=O)c1c(-c2ccc(C)cc2)csc1N
activation [1]: -0.4% (inactive)

CCOC(=O)N1CCN(CC(=O)c2ccc3c(c2)CCN3)CC1
activation [1]: 0% (inactive)

CC(C)(C)c1ccc(NC(=O)NCc2ccco2)cc1
activation [1]: -0.2% (inactive)

CC(=O)CCS(=O)(=O)c1ccc(C)c(C)c1
activation [1]: -3% (inactive)

COC(=O)c1ccc(CSc2nncn2C)cc1
activation [1]: -1.1% (inactive)

CCn1cc(C(=O)NCC2CCCO2)c(=O)c2cc(S(=O)(=O)N3CCCCC3)ccc21 (stereo not given)
activation [1]: -0.3% (inactive)

O=c1oc2c(CN3CCCCC3)c(O)ccc2c2c1CCCCC2
activation [1]: -1% (inactive)
